Measured values reported in ChEMBL document CHEMBL1124456, “Synthesis and structure-activity relationship of substituted tetrahydro- and hexahydro-1,2-benzisothiazol-3-one 1,1-dioxides and thiadiazinones: potential anxiolytic agents” (J Med Chem, 1989).
Activity calls are given as the source filed them. The calls are words filed in the database; no cut-off is given here.

How the values were obtained:
Rattus norvegicus [1] = organism: Rattus norvegicus; experiment: Anti-psychotic activity from the ability to block discrete trial conditioned avoidance response (CAR) of rats.; format: functional
Method in brief: (§1)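 Discrete-trial conditioned avoidance in male CD rats kept at about 400–450 g body weight. Dosing was ip or po, 30 min before testing, with at least five rats per dose (20 or 40 mg/kg, or a dose range). Computer recorded intertrial, avoidance and escape responses and no-response trials. Avoidance-block trials were taken as % of total trials, with control avoidance set at 100%. AB50 came from a least-squares dose-effect regression line.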

[2] = target: D(2) dopamine receptor (Rattus norvegicus) (UniProt P61169); experiment: Inhibition of [3H]spiperone binding to Dopamine receptor D2 of rat limbic structures; format: tissue-based; parameters: concentration or dose not given beside the values; conditions: Limbic system, concentration not given here
Rattus norvegicus [3] = experiment: Mean total score of in vivo ability (8.0 mg/kg) was to elicit serotonin syndrome; format: functional
Rattus norvegicus [4] = experiment: Compound was tested for antagonism of apomorphine-induced climbing behavior, after intraperitoneal dosing and the value ranges from 0.97 - 11.7; format: functional; conditions: ip
D(2) dopamine receptor = D(2) dopamine receptor (Rattus norvegicus, UniProt P61169); experiment: In vitro ability to inhibit [3H]spiperone binding to Dopamine receptor D2 of rat limbic structures and the value ranges from 116 - 159.; format: tissue-based, Limbic system
[5] = Partition coefficient (logP); format: physicochemical; conditions: octanol/water
Rattus norvegicus [6] = experiment: Mean total score of In vivo ability (10.0 mg/kg) was to antagonize serotonin syndrome; format: functional
[7] = target: GABA-A receptor; anion channel (Rattus norvegicus) (UniProt O09028+P15431+P18506+P18508+P19969+P20236+P23574+P23576+P28471+P28473+P30191+P62813+P63079+P63138+Q91ZM7+Q9ES14); experiment: Percent inhibition of GABA-A benzodiazepine receptor at 1 uM; format: protein-complex assay
Method in brief: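 Male Sprague-Dawley rat brain (cerebellum and pons-medulla removed) was homogenized in 0.32 M sucrose to give a 30000g pellet, resuspended in Tris-HCl pH 7.5. Membranes were incubated with 1.5×10^-9 M [³H]diazepam (2.0 mL final) for 30 min at 4 °C, GF/C filtered, washed ice-cold and scintillation counted. Nonspecific binding was taken with 3×10^-6 M cold diazepam. Drug was tested at 1 μM.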

Rattus norvegicus [8] = experiment: Compound was tested for antagonism of apomorphine-induced stereotyped behavior, after intraperitoneal dosing.; format: functional; conditions: ip
Method in brief: (§2)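 High-dose apomorphine-induced stereotyped behavior procedure. Test agents were given ip at doses up to 60 mg/kg.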

Rattus norvegicus [9] = organism: Rattus norvegicus; experiment: Anti psychotic activity was evaluated from the ability to block discrete trial conditioned avoidance response (CAR) of rats and the value ranges from 26 - 143; format: functional; method in brief: as §1
[10] = target: Adrenergic receptor alpha-1 (Rattus norvegicus) (UniProt P15823+P23944+P43140); experiment: The percent inhibition of Alpha-1 adrenergic receptor at 1 uM; format: protein assay
[11] = target: T1, 5-hydroxytryptamine receptor 1A (Rattus norvegicus, UniProt P19327); experiment: In vitro ability to inhibit [3H]8-OH-DPAT binding to 5-HT1A receptor of rat hippocampus and the value ranges from 9 - 12; format: tissue-based
T1 sequence (P19327 whole entry): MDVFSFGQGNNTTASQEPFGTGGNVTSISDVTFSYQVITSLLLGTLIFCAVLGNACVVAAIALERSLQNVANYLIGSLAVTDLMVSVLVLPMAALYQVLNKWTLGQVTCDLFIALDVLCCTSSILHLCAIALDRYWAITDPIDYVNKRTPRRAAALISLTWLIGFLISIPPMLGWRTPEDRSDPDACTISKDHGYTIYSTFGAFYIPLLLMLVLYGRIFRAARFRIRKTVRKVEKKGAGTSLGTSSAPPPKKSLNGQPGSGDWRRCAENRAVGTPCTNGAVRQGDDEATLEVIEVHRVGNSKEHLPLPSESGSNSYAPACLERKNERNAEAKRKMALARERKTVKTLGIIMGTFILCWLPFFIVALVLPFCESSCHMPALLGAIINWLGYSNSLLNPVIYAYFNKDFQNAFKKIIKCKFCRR

[12] = target: T1, 5-hydroxytryptamine receptor 1A; experiment: The inhibition activity of 5-HT1A at 1 uM
Rattus norvegicus [13] = organism: Rattus norvegicus; experiment: Anti psychotic activity was evaluated from the ability to block discrete trial conditioned avoidance response (CAR) of rats. (95%CI); 39 to 53; format: functional; method in brief: as §1
[14] = target: T2, 5-hydroxytryptamine receptor 1A (Rattus norvegicus) (UniProt P19327); experiment: In vitro ability to inhibit [3H]-8-OH-DPAT binding to 5-hydroxytryptamine 1A receptor of rat hippocampus at 1 uM; format: tissue-based
T2 sequence (whole entry): T1 sequence (P19327 whole entry)

Rattus norvegicus [15] = experiment: In vivo ability (10.0 mg/kg) was to antagonize serotonin syndrome in rat; format: functional
Method in brief: (§3)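 Rat in vivo test adapted from published serotonin syndrome methods. Agents given ip; 5-MeO-DMT at 3.0 mg/kg ip was used to elicit the syndrome. Behaviour rated and reported as mean total score (±SEM).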

Rattus norvegicus [16] = experiment: Compound was tested for antagonism of apomorphine-induced climbing behavior, after intraperitoneal dosing; format: functional; conditions: ip
Rattus norvegicus [17] = experiment: Compound was tested for antagonism of apomorphine-induced stereotyped behavior, after intraperitoneal dosing; NA is Inactive; format: functional, organism-based; method in brief: as §2
Rattus norvegicus [18] = organism: Rattus norvegicus; experiment: Antipsychotic activity was evaluated from the ability to block discrete trial conditioned avoidance response (CAR) of rats; format: functional
Method in brief: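 Male CD rats (about 400–450 g) trained in discrete-trial avoidance. Compound given ip or po 30 min before testing, at 20 or 40 mg/kg or over a dose range, with at least five rats per dose. Intertrial, avoidance, escape and no-response trials were recorded. Avoidance block is the percentage of trials without avoidance. AB50 comes from a least-squares dose–effect regression line.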

Rattus norvegicus [19] = experiment: In vivo ability (10.0 mg/kg) was to elicit serotonin syndrome in rat; format: functional; method in brief: as §3
[20] = target: D(2) dopamine receptor (Rattus norvegicus) (UniProt P61169); experiment: Inhibition of [3H]-spiperone binding to dopamine receptor D2 of rat limbic structures at 1 uM.; conditions: Limbic system
[21] = target: T1, 5-hydroxytryptamine receptor 1A; experiment: In vitro ability to inhibit [3H]8-OH-DPAT binding to 5-hydroxytryptamine 1A receptor of rat hippocampus and value ranges from 27 - 42; format: tissue-based
[22] = target: D(2) dopamine receptor (Rattus norvegicus) (UniProt P61169); experiment: Compound was tested in vitro at for the ability to inhibit [3H]spiperone binding to Dopamine receptor D2 of rat limbic structures at 3 uM; format: tissue-based; conditions: Limbic system
[23] = target: T1, 5-hydroxytryptamine receptor 1A; experiment: In vitro ability to inhibit [3H]8-OH-DPAT binding to 5-hydroxytryptamine 1A receptor of rat hippocampus and the value ranges from 12 to 17.; format: tissue-based
[24] = target: T2, 5-hydroxytryptamine receptor 1A (Rattus norvegicus); experiment: In vitro ability to inhibit [3H]8-OH-DPAT binding to 5-hydroxytryptamine 1A receptor of rat hippocampus at 1 uM; format: tissue-based
[25] = target: T1, 5-hydroxytryptamine receptor 1A; experiment: In vitro ability to inhibit [3H]-8-OH-DPAT binding to 5-hydroxytryptamine 1A receptor of rat hippocampus. and the value ranges from 16 - 27; format: tissue-based

Sequence of D(2) dopamine receptor (Rattus norvegicus) (P61169 whole entry): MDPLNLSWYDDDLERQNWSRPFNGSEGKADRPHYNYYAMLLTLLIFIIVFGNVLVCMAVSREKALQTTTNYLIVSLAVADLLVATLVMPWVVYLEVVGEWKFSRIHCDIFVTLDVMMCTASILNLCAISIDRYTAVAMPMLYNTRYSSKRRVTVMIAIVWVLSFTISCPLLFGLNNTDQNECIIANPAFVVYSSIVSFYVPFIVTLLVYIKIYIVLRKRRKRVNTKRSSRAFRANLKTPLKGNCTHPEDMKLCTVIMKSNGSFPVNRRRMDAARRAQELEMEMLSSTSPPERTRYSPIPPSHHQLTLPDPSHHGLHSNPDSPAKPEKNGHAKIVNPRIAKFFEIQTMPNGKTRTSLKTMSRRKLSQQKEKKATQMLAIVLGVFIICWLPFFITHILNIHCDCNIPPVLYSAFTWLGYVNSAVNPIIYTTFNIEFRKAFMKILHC
Sequence of D(2) dopamine receptor (P61169 whole entry): as above

Cl.Cl.O=C1c2ccccc2S(=O)(=O)N1CCCCN1CC2CN(Cc3ccccc3)CC2C1 (stereo not given)
AB50 (Rattus norvegicus [1]): >40 mg/kg
inhibition [2]: 8%

Cl.Cl.O=C1C2C3C=CC(C4C=CC43)C2S(=O)(=O)N1CCCCN1CCN(c2ncccn2)CC1 (stereo not given)
Mean (Rattus norvegicus [3]): 3.9
ED50 (Rattus norvegicus [4]): 3.38 mg/kg
Ki (D(2) dopamine receptor): 136 nM
logP [5]: 1.92
Mean (Rattus norvegicus [6]): 5.1
inhibition [7]: 0%
ED50 (Rattus norvegicus [8]): 32.2 mg/kg
AB50 (Rattus norvegicus [9]): 39 mg/kg
inhibition [10]: 54%
Ki [11]: 10 nM
Ki [12]: 10 nM

CC1=C(C)CC2C(C1)C(=O)N(CCCCN1CCN(c3ncccn3)CC1)S2(=O)=O.Cl.Cl (stereo not given)
AB50 (Rattus norvegicus [1]): 40 mg/kg
inhibition [2]: 21%

Cl.O=C1C2C3CCC(C3)C2S(=O)(=O)N1CCCCN1CCN(c2cncc(Cl)n2)CC1 (stereo not given)
AB50 (Rattus norvegicus [13]): 45 mg/kg
inhibition [14]: 51%
inhibition [2]: 32%

O=C1c2ccccc2S(=O)(=O)N1CCCCN1CCN(c2ncccn2)CC1 [IPSAPIRONE]
Mean (Rattus norvegicus [15]): 8.4
ED50 (Rattus norvegicus [16]): 26 mg/kg
ED50 (Rattus norvegicus [17]): inactive
AB50 (Rattus norvegicus [18]): 42 mg/kg
Mean (Rattus norvegicus [19]): 2.4

Cl.Cl.Cl.O=C1C2C3CCC(O3)C2S(=O)(=O)N1CCCCN1CCN(c2cccc(Cl)c2)CC1 (stereo not given)
inhibition [20]: 55%
Ki [21]: 34 nM
AB50 (Rattus norvegicus [1]): 40 mg/kg

Cl.O=C1C2C3C=CC(CC3)C2S(=O)(=O)N1CCCCN1CCN(c2cncc(Cl)n2)CC1 (stereo not given)
AB50 (Rattus norvegicus [1]): 40 mg/kg
inhibition [22]: 57%

Cl.O=C1c2cscc2S(=O)(=O)N1CCCCN1CCN(c2nccnc2Cl)CC1
AB50 (Rattus norvegicus [1]): >40 mg/kg

Cl.Cl.Cl.O=C1C2C3C=CC(C3)C2S(=O)(=O)N1CCCCN1CCN(c2ccc(Cl)nn2)CC1 (stereo not given)
AB50 (Rattus norvegicus [1]): >40 mg/kg
inhibition [2]: 3%

Cl.Cl.O=C1C2C3C=CC(C3)C2S(=O)(=O)N1CCCCN1CCN(c2cccc(C(F)(F)F)c2)CC1 (stereo not given)
Ki [23]: 15 nM
AB50 (Rattus norvegicus [1]): 51 mg/kg

Cl.Cl.O=C1N(CCCCN2CCN(c3ncccn3)CC2)S(=O)(=O)NC12CCCCC2
AB50 (Rattus norvegicus [1]): 40 mg/kg

Cl.Cl.O=c1c2ccccc2[s+]([O-])n1CCCCN1CCN(c2ncccn2)CC1 (stereo not given)
inhibition [24]: 43%
inhibition [20]: 3%
AB50 (Rattus norvegicus [1]): 40 mg/kg

CC1=C(C)CC2C(C1)C(=O)N(CCCCc1ccncc1)S2(=O)=O.Cl (stereo not given)
inhibition [24]: 8%
inhibition [20]: 56%
AB50 (Rattus norvegicus [1]): >40 mg/kg

Cl.Cl.Cl.O=C1c2cscc2S(=O)(=O)N1CCCCN1CCN(c2ccc(Cl)nn2)CC1
AB50 (Rattus norvegicus [1]): >40 mg/kg

Cl.O=C1C2C3CCC(C4CC43)C2S(=O)(=O)N1CCCCN1CCN(c2ncccn2)CC1 (stereo not given)
AB50 (Rattus norvegicus [1]): 40 mg/kg
Ki [25]: 21 nM
inhibition [2]: 70%

Cl.Cl.Cl.O=C1C2C3C=CC(C3)C2S(=O)(=O)N1CCCCN1CCN(c2cncc(Cl)n2)CC1 (stereo not given)
AB50 (Rattus norvegicus [1]): 40 mg/kg
inhibition [2]: 1%

Cl.O=C1c2cscc2S(=O)(=O)N1CCCCN1CCN(c2cncc(Cl)n2)CC1
AB50 (Rattus norvegicus [1]): >40 mg/kg

Cl.O=c1c2ccccc2[s+]([O-])n1CCCCN1CCN(c2cncc(Cl)n2)CC1 (stereo not given)
AB50 (Rattus norvegicus [1]): 40 mg/kg
inhibition [14]: 44%
inhibition [2]: 0%
